# Measured values published in ChEMBL document CHEMBL3774372, “Design, physico-chemical properties and biological evaluation of some new N-[(phenoxy)alkyl]- and N-{2-[2-(phenoxy)ethoxy]ethyl}aminoalkanols as anticonvulsant agents” (Bioorg Med Chem, 2016).
# What was measured:
# [1] = Displacement of [35S]dATPalpha S from rat cerebral cortex P2Y receptor; type: tissue-based
# Outline: (§1)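 Radioligand binding on rat cerebral cortex preparations: [35S]TBPS (GABA-gated Cl⁻ channel), [125I]apamin (SKCa), [3H]batrachotoxinin (Na⁺ site 2), [35S]dATPαS (P2Y), [3H]TCP (PCP), [3H]flunitrazepam (central BZD).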
# [2] = Displacement of [3H]TCP from rat cerebral cortex PCP receptor; type: tissue-based; outline: as §1
# [3] = target: Muscarinic acetylcholine receptor M5 (Homo sapiens, UniProt P08912); test: Displacement of [3H]4-DAMP from human recombinant muscarinic M5 receptor expressed in CHO cells; type: cell-based
# [4] = test system: Rattus norvegicus; test: Neurotoxicity in rat at 30 mg/kg, ip after […] by rotarod test; type: toxicity, organism-based; conditions: in vivo
# [5] = test system: Rattus norvegicus; test: Neurotoxicity in rat at 30 mg/kg, ip after 0.5 hrs by rotarod test; type: toxicity, organism-based; conditions: in vivo
# [6] = test system: Rattus norvegicus; test: Neurotoxicity in rat at 30 mg/kg, ip after 1 hr by rotarod test; type: toxicity, organism-based; conditions: in vivo
# [7] = test system: Rattus norvegicus; test: Neurotoxicity in rat at 30 mg/kg, ip after 2 hrs by rotarod test; type: toxicity, organism-based; conditions: in vivo
# [8] = test system: Rattus norvegicus; test: Neurotoxicity in rat at 30 mg/kg, ip after 4 hrs by rotarod test; type: toxicity, organism-based; conditions: in vivo
# [9] = test system: Rattus norvegicus; test: Neurotoxicity in rat at 30 mg/kg, po after […] by rotarod test; type: toxicity, organism-based; conditions: in vivo
# [10] = test system: Rattus norvegicus; test: Neurotoxicity in rat at 30 mg/kg, po after 0.5 hrs by rotarod test; type: toxicity, organism-based; conditions: in vivo
# [11] = test system: Rattus norvegicus; test: Neurotoxicity in rat at 30 mg/kg, po after 1 hr by rotarod test; type: toxicity, organism-based; conditions: in vivo
# [12] = test system: Rattus norvegicus; test: Neurotoxicity in rat at 30 mg/kg, po after 2 hrs by rotarod test; type: toxicity, organism-based; conditions: in vivo
# [13] = test system: Rattus norvegicus; test: Neurotoxicity in rat at 30 mg/kg, po after 4 hrs by rotarod test; type: toxicity, organism-based; conditions: in vivo
# [14] = test system: Mus musculus; test: Neurotoxicity in mouse at 20 mg/kg, ip after […] by rotarod test; type: toxicity, organism-based; conditions: in vivo
# [15] = test system: Mus musculus; test: Neurotoxicity in mouse at 40 mg/kg, ip after 4 hrs by rotarod test; type: toxicity, organism-based; conditions: in vivo
# [16] = test system: Mus musculus; test: Neurotoxicity in mouse at 40 mg/kg, ip after 2 hrs by rotarod test; type: toxicity, organism-based; conditions: in vivo
# [17] = test system: Mus musculus; test: Neurotoxicity in mouse at 40 mg/kg, ip after […] by rotarod test; type: toxicity, organism-based; conditions: in vivo
# [18] = test system: Mus musculus; test: Neurotoxicity in mouse at 40 mg/kg, ip after 1 hr by rotarod test; type: toxicity, organism-based; conditions: in vivo
# [19] = test system: Mus musculus; test: Neurotoxicity in mouse at 20 mg/kg, ip after 0.5 hrs by rotarod test; type: toxicity, organism-based; conditions: in vivo
# [20] = test system: Mus musculus; test: Neurotoxicity in mouse at 20 mg/kg, ip after 1 hr by rotarod test; type: toxicity, organism-based; conditions: in vivo
# [21] = test system: Mus musculus; test: Neurotoxicity in mouse at 20 mg/kg, ip after 2 hrs by rotarod test; type: toxicity, organism-based; conditions: in vivo
# [22] = test system: Mus musculus; test: Neurotoxicity in mouse at 20 mg/kg, ip after 4 hrs by rotarod test; type: toxicity, organism-based; conditions: in vivo
# [23] = test system: Mus musculus; test: Neurotoxicity in mouse at 30 mg/kg, ip after 4 hrs by rotarod test; type: toxicity, organism-based; conditions: in vivo
# Outline: (§2)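 Mice were dosed ip with compound suspended in 0.5% methylcellulose. Rotarod: a 1 in. knurled rod turning at 6 rpm. Neurotoxicity was scored as failure to stay on the rod for at least 1 min in each of three trials. Results are given as the number of animals affected out of the number tested.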
# [24] = test system: Mus musculus; test: Neurotoxicity in mouse at 100 mg/kg, ip after 0.5 hrs by rotarod test; type: toxicity, organism-based; conditions: in vivo; outline: as §2
# [25] = test system: Mus musculus; test: Neurotoxicity in mouse at 300 mg/kg, ip after 0.5 hrs by rotarod test; type: toxicity, organism-based; conditions: in vivo; outline: as §2
# [26] = test system: Mus musculus; test: Anticonvulsant activity in ip dosed mouse assessed as protection against maximal electric shock-induced seizures measured after […]; type: functional
# [27] = test system: Mus musculus; test: Anticonvulsant activity in ip dosed mouse assessed as protection against subcutaneous pentylenetetrazol-induced seizures measured after […]; type: functional
# [28] = Neurotoxicity in ip dosed mouse after […] by rotarod test; type: toxicity, organism-based; conditions: in vivo
# [29] = test system: Rattus norvegicus; test: Toxicity in pilocarpine-induced status epilepticus Sprague-Dawley rat assessed as death at 100 mg/kg, ip after […]; type: organism-based; conditions: in vivo
# [30] = test system: Vibrio harveyi; test: Mutagenicity in Vibrio harveyi BB7 assessed as number of colonies after 48 hrs (reference value: 13 to 14 no_unit); type: ADME, organism-based; conditions: in vivo
# Outline: (§3)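 Vibrio harveyi mutagenicity test: test compound was added to exponentially growing cultures (A600 = 0.1, 30 °C) and grown to OD600 0.3–0.4. Then 5 × 10^6 cells were plated on BOSS agar with neomycin (final 100 µg/mL) and incubated 48 h at 30 °C. Neomycin-resistant colonies were counted. Triplicate; controls were water, DMSO and NQNO 40 ng/mL.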
# [31] = test system: Vibrio harveyi; test: Mutagenicity in Vibrio harveyi BB7X assessed as number of colonies after 48 hrs (reference value: 15 to 16 no_unit); type: ADME, organism-based; conditions: in vivo; outline: as §3
# [32] = test system: Vibrio harveyi; test: Mutagenicity in Vibrio harveyi BB7M assessed as number of colonies after 48 hrs (reference value: 13 to 14 no_unit); type: ADME, organism-based; conditions: in vivo; outline: as §3
# [33] = test system: Vibrio harveyi; test: Mutagenicity in Vibrio harveyi BB7XM assessed as number of colonies after 48 hrs (reference value: 14 no_unit); type: ADME, organism-based; conditions: in vivo; outline: as §3
# [34] = test system: Vibrio harveyi; test: Antimutagenic activity against Vibrio harveyi BB7 assessed as inhibition of NQNO-induced mutagenicity after 48 hrs; type: functional
# Outline: (§4)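 V. harveyi cultures grown exponentially to A600 0.1 at 30 °C, exposed to test compound for 15 min, then to NQNO, and grown on to A600 0.3–0.4. 5 × 10⁶ cells plated on BOSS agar with neomycin (100, final). Neomycin-resistant colonies counted after 48 h at 30 °C. Result given as % inhibition of NQNO mutagenicity; three independent repeats.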
# [35] = test system: Vibrio harveyi; test: Antimutagenic activity against Vibrio harveyi BB7M assessed as inhibition of NQNO-induced mutagenicity after 48 hrs; type: functional; outline: as §4
# [36] = test system: Vibrio harveyi; test: Antimutagenic activity against Vibrio harveyi BB7XM assessed as inhibition of NQNO-induced mutagenicity after 48 hrs; type: functional; outline: as §4
# [37] = Retention time of the compound in mouse liver microsomes at 20 uM preincubated for 15 mins followed by addition of NADPH-regenerating system measured after 5 to 90 mins by […] analysis; type: ADME
# Outline: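 Mouse liver microsomes (0.4 mg/mL) with test compound (20 µM) in 100 mM potassium phosphate, pH 7.4, were preincubated 15 min at 37 °C. An NADPH-regenerating system was then added and incubation ran 5–90 min at 37 °C. Levallorphan (20 µM) served as internal standard, and reactions were quenched with perchloric acid. The supernatant was analysed by UPLC/MS. Duplicate incubations.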
# [38] = in vitro; conditions: mouse, liver microsomes
# [39] = in vitro; conditions: mouse, liver microsomes; remark: listed apart in the source
# Sequence of Muscarinic acetylcholine receptor M5 (P08912 whole entry): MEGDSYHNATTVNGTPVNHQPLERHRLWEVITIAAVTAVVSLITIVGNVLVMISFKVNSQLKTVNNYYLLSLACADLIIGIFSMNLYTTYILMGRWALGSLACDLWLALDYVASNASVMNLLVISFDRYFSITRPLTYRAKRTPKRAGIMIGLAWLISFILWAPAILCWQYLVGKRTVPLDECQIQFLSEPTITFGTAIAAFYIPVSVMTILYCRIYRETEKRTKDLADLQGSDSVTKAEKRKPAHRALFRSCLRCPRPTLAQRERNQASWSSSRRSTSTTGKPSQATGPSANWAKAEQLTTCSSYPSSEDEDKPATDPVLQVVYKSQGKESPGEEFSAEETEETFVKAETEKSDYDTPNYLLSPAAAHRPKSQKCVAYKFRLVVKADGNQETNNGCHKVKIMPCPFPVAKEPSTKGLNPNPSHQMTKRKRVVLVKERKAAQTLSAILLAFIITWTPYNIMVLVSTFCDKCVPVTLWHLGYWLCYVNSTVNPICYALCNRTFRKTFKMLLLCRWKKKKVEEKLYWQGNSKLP
smiles,measurement,setting,value
Nc1ncnc2c1ncn2[C@@H]1O[C@H](COP(O)(=S)OP(=O)(O)OP(=O)(O)O)[C@@H](O)[C@H]1O (some centres undefined),IC50,[1],29 nM
C[C@]12N[C@H](Cc3ccccc31)c1ccccc12 [DIZOCILPINE],IC50,[2],4.6 nM
C[N+]1(C)CCC(OC(=O)C(c2ccccc2)c2ccccc2)CC1 [4-DAMP],IC50,[3],0.32 nM
Cc1cccc(C)c1OCCOCCN[C@@H](C)CO,Activity,[4],Non-toxic
same,Activity,[5],Non-toxic
same,Activity,[6],Non-toxic
same,Activity,[7],Non-toxic
same,Activity,[8],Non-toxic
same,Activity,[9],Non-toxic
same,Activity,[10],Non-toxic
same,Activity,[11],Non-toxic
same,Activity,[12],Non-toxic
same,Activity,[13],Non-toxic
same,Activity,[14],Non-toxic
same,Activity,[15],Non-toxic
same,Activity,[16],Non-toxic
same,Activity,[17],Toxic
same,Activity,[18],Non-toxic
same,Activity,[19],Non-toxic
same,Activity,[20],Non-toxic
same,Activity,[21],Non-toxic
same,Activity,[22],Non-toxic
same,Activity,[23],Non-toxic
same,Activity,[24],Toxic
same,Activity,[25],Toxic
same,ED50,[26],11.3 mg/kg
same,ED50,[27],> 43 mg/kg
same,TD50 at […],[28],39.2 mg/kg
same,Activity,[29],Non-toxic
same,Activity,[30],15
same,Activity,[31],22
same,Activity,[32],26
same,Activity,[33],18
same,inhibition (INH),[34],70%
same,inhibition (INH),[35],69%
same,inhibition (INH),[36],5%
same,Retention_time,[37],3.8 min
same,half-life at 20 µM,[38],37 min
same,microsomal CLint at 20 µM,[39],47 µL/min/mg
